Assay [1] concerns Radical scavenging activity. The assay can be described thus: Antioxidant activity assessed as DPPH radical scavenging activity. It counts as functional. In a few lines: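 Test sample in EtOH mixed with 0.1 M HOAc–NaOAc buffer (pH 5.5) and DPPH in EtOH (800 µM stock). Reacted 30 min at room temperature in microplate wells; absorbance read at 517 nm. Value reported as SC50 (50% scavenging concentration).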

A short description of assay [2]: Antioxidant activity assessed as superoxide anion radical scavenging activity. It counts as functional. In a few lines:
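Superoxide generated by xanthine–xanthine oxidase in 0.05 M Na2CO3 (pH 10.2) with xanthine, EDTA, BSA and nitroblue tetrazolium (stocks 3 mM, 3 mM, 1.5 mg/mL, 0.75 mM); reaction started with xanthine oxidase (0.1 mg/mL stock). Incubated 20 min at 25 °C, stopped with CuCl2, absorbance at 560 nm; IC50 reported.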

The structures appear in SMILES notation.

As usually defined, the IC50 is the concentration that inhibits the measured activity by half.

In the case of `O=C1C=C2O[C@H](c3ccc(O)c(O)c3)[C@@H](O)[C@@H]3c4c(O)cc(O)cc4[C@H](C23)[C@H](c2ccc(O)c(O)c2)C1` (stereo partly specified), the SC50 in assay [1] was 3.83 µM. As for `O=C1c2c(O)cc(O)cc2O[C@H](c2ccc(O)c(O)c2)[C@H]1O` [(+)-TAXIFOLIN], the IC50 in assay [2] was found to be 1410 nM. Besides, in assay [1], the SC50 was determined as 10.4 µM. Take `Oc1cc(O)c2c(c1)O[C@H](c1ccc(O)c(O)c1)[C@@H](O)C2` [CIANIDANOL]: the IC50 in assay [2] amounted to 2310 nM. In assay [1], the SC50 was 11.4 µM. For `O=C(O)/C=C/c1ccc(O)cc1` [COUMARIC ACID], in that order: 104000 nM and 117 µM. Taken in the same sequence, the figures for `COc1cc([C@@H]2Oc3c(OC)cc(CCCO)cc3[C@H]2CO)ccc1O` [DIHYDRODEHYDRODICONIFERYL ALCOHOL] were 344000 nM and 69.1 µM. For `O=C(O)c1cc(O)c(O)c(O)c1` [GALLIC ACID], in that order: 530 nM and 8.08 µM. `COc1cc([C@H]2c3cc(O)c(OC)cc3C[C@@H](CO)[C@@H]2CO)ccc1O` [ISOLARICIRESINOL]: in assay [2], the 50% inhibitory concentration (IC50) turned out to be 70700 nM. The SC50 in assay [1] came to 13.7 µM. Taken in the same sequence, the figures for `Oc1cc(O)cc([C@@H]2c3c(cc(O)c4c3O[C@H](c3ccc(O)c(O)c3)[C@@H](O)C4)O[C@H]2c2ccc(O)c(O)c2)c1` [JEZONOCINOL A] were 2030 nM and 9.92 µM.

`Oc1cc(O)cc([C@H]2c3c(cc(O)c4c3O[C@H](c3ccc(O)c(O)c3)[C@@H](O)C4)O[C@@H]2c2ccc(O)c(O)c2)c1` [JEZONOCINOL B]: in assay [2], the IC50 came out at 1800 nM. In assay [1], the SC50 worked out at 11.8 µM. For `O=Cc1ccc(O)c(O)c1` [PROTOCATECHUALDEHYDE], in that order: 25300 nM and 12.2 µM.

In the case of `O=C(O)c1ccc(O)c(O)c1` [PROTOCATECHUIC ACID], in assay [2], the IC50 was found to be 3310 nM. Besides, the SC50 in assay [1] came out at 17.3 µM.

The record behind these values is ChEMBL document CHEMBL1141315, “Structures and radical-scavenging activities of phenolic constituents from the bark of Picea jezoensis var. jezoensis” (J Nat Prod, 2007).
